Results: ChEMBL document CHEMBL2176949 (J Med Chem, 2012)

Assays:
[1] = molecular target: T1, Neuronal acetylcholine receptor; alpha3/beta4 (Homo sapiens, UniProt P30926+P32297); test: Agonist activity at human alpha3beta4 nAChR expressed in human SH-SY5Y cells assessed as increase in calcium flux by FLIPR; type: functional, cell-based
[2] = molecular target: T2, Neuronal acetylcholine receptor; alpha4/beta2 (Homo sapiens, UniProt P17787+P43681); test: Agonist activity at human alpha4beta2 nAChR expressed in human SH-EP1 cells by whole cell voltage clamp based electrophysiology method; type: functional
In short: (§1)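 Whole-cell voltage clamp at -60 mV, room temperature (22 ± 1 °C), one cell per agonist load, Dynaflow fast application. Agonist applied 1 s for α4β2 and 0.5 s for α7, with 30 s washout. Tris-based pipette solution, pH 7.3. Concentration-response data fitted to the Hill equation, with α4β2 fitted as the sum of two Hill equations. Max % relative to 1 mM ACh.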

[3] = molecular target: Nicotinic acetylcholine receptor alpha6/alpha3/beta2/beta3 (Rattus norvegicus) (UniProt P04757+P12390+P12391+P43143); test: Agonist activity at alpha6/alpha3beta2beta3 nAChR in Sprague-Dawley rat striatal synaptosomes assessed as induction of dopamine release relative to 10 uM nicotine; type: functional, subcellular; conditions: Brain
[4] = Agonist activity at human nAChR alpha6/alpha3beta2beta3 V273S mutant expressed in HEK293T cells by FLIPR; type: functional, cell-based; conditions: HEK-293T
[5] = molecular target: T2, Neuronal acetylcholine receptor; alpha4/beta2; test: Agonist activity at human alpha4beta2 nAChR high sensitivity form expressed in human SH-EP1 cells assessed as increase in calcium flux by FLIPR; type: functional, cell-based
[6] = Agonist activity at rat alpha7 nAChR T6'S59 mutant expressed in rat GH4C1 cells by whole cell voltage clamp based electrophysiology method; type: functional; conditions: GH4-C1; in short: as §1
[7] = molecular target: T2, Neuronal acetylcholine receptor; alpha4/beta2; test: Agonist activity at human alpha4beta2 nAChR expressed in human SH-EP1 cells by whole cell voltage clamp based electrophysiology method relative to 1 mM acetylcholine; type: functional; in short: as §1
[8] = Agonist activity at rat alpha7 nAChR T6'S59 mutant expressed in rat GH4C1 cells by whole cell voltage clamp based electrophysiology method relative to 1 mM acetylcholine; type: functional, GH4-C1; in short: as §1
[9] = molecular target: T2, Neuronal acetylcholine receptor; alpha4/beta2; test: Agonist activity at human alpha4beta2 nAChR high sensitivity form expressed in human SH-EP1 cells assessed as increase in calcium flux by FLIPR relative to 10 uM nicotine; type: functional, cell-based
[10] = molecular target: T2, Neuronal acetylcholine receptor; alpha4/beta2; test: Agonist activity at human alpha4beta2 nAChR low sensitivity form expressed in human SH-EP1 cells assessed as increase in calcium flux by FLIPR relative to 10 uM nicotine; type: functional, cell-based
[11] = molecular target: Nicotinic acetylcholine receptor alpha6/alpha3/beta2/beta3 (Rattus norvegicus, UniProt P04757+P12390+P12391+P43143); test: Agonist activity at alpha6/alpha3beta2beta3 nAChR in Sprague-Dawley rat striatal synaptosomes assessed as induction of dopamine release; type: functional, subcellular, Brain
[12] = molecular target: T2, Neuronal acetylcholine receptor; alpha4/beta2; test: Agonist activity at human alpha4beta2 nAChR low sensitivity form expressed in human SH-EP1 cells assessed as increase in calcium flux by FLIPR; type: functional, cell-based
[13] = molecular target: T1, Neuronal acetylcholine receptor; alpha3/beta4; test: Displacement of [3H]epibatidine from human alpha3beta4 nAChR expressed in human SH-SY5Y cells; type: cell-based
In short: (§2)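 Binding to membranes from the cell lines: homogenised in PBS pH 7.4, spun at 40000g for 20 min at 4 °C, then incubated 2 h on ice in PBS with competitor (0.001 nM to 100 μM) and radioligand. Filters washed in ice-cold PBS and counted by scintillation. IC50 from nonlinear regression; Ki by Cheng-Prusoff. Minimum of three assays, ± SEM.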

[14] = molecular target: T2, Neuronal acetylcholine receptor; alpha4/beta2; test: Displacement of [3H]nicotine from human alpha4beta2 nAChR expressed in human SH-EP1 cells; type: cell-based; in short: as §2
[15] = molecular target: Neuronal acetylcholine receptor; alpha3/alpha6/beta2/beta3 (Homo sapiens, UniProt P17787+P32297+Q05901+Q15825); test: Displacement of [3H]epibatidine from human alpha6/alpha3beta2beta3 nAChR expressed in HEK293T cells
[16] = molecular target: Neuronal acetylcholine receptor subunit alpha-7 (Homo sapiens, UniProt P36544); test: Displacement of [3H]epibatidine from human alpha7 nAChR expressed in human HEK/RIC3 cells; type: cell-based; in short: as §2
[17] = molecular target: T1, Neuronal acetylcholine receptor; alpha3/beta4; test: Agonist activity at human alpha3beta4 nAChR expressed in human SH-SY5Y cells assessed as increase in calcium flux by FLIPR relative to 10 uM nicotine; type: functional, cell-based
[18] = Agonist activity at human nAChR alpha6/alpha3beta2beta3 V273S mutant expressed in HEK293T cells by FLIPR relative to 10 uM nicotine; type: functional, HEK-293T
Homo sapiens [19] = organism: Homo sapiens; test: Selectivity index, ratio of Ki for human alpha3beta4 nAChR to Ki for human alpha4beta2 nAChR
Homo sapiens [20] = organism: Homo sapiens; test: Ratio of EC50 for human nAChR alpha6/alpha3beta2beta3 V273S mutant to Ki for human alpha6/alpha3beta2beta3 nAChR

Nicotinic acetylcholine receptor alpha6/alpha3/beta2/beta3, sequence (P04757 whole entry): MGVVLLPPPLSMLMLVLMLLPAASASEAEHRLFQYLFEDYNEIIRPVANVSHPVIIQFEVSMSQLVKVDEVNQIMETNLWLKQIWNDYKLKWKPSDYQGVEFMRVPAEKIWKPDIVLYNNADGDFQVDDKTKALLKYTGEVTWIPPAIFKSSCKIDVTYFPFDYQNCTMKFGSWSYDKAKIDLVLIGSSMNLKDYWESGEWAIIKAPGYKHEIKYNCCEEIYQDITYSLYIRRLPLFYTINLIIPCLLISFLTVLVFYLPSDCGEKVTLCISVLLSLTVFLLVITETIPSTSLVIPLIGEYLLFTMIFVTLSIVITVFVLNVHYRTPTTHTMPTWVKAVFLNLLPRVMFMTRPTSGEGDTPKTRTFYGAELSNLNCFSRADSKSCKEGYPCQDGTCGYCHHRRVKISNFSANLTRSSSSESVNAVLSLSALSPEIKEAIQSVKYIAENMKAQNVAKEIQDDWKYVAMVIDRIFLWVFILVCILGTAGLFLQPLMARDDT
Nicotinic acetylcholine receptor alpha6/alpha3/beta2/beta3, sequence (P12390 whole entry): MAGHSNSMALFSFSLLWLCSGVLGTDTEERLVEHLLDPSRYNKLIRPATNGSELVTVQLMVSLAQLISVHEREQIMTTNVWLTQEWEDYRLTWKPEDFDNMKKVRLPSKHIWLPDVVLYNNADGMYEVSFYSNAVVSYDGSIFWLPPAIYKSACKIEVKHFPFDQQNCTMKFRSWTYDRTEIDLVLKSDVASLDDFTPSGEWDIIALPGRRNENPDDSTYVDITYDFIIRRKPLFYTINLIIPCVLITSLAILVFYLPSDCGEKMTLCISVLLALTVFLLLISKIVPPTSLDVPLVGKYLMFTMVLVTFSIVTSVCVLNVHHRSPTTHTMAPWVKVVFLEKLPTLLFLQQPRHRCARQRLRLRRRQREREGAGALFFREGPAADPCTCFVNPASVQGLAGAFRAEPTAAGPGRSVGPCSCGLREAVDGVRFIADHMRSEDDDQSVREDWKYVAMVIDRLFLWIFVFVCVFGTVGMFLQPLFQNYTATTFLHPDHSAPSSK
Nicotinic acetylcholine receptor alpha6/alpha3/beta2/beta3, sequence (P12391 whole entry): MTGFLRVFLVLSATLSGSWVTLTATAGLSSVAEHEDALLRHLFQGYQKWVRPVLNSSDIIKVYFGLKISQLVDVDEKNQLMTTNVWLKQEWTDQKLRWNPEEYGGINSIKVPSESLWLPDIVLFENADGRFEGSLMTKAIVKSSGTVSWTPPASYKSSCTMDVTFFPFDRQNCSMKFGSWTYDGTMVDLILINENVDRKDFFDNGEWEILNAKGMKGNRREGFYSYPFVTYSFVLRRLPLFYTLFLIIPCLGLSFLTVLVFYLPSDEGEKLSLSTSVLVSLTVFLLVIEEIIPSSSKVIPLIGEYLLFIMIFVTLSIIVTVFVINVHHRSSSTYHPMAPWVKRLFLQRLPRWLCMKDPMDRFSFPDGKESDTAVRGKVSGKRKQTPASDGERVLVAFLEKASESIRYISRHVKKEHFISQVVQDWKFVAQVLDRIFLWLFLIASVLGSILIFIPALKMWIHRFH
Nicotinic acetylcholine receptor alpha6/alpha3/beta2/beta3, sequence (P43143 whole entry): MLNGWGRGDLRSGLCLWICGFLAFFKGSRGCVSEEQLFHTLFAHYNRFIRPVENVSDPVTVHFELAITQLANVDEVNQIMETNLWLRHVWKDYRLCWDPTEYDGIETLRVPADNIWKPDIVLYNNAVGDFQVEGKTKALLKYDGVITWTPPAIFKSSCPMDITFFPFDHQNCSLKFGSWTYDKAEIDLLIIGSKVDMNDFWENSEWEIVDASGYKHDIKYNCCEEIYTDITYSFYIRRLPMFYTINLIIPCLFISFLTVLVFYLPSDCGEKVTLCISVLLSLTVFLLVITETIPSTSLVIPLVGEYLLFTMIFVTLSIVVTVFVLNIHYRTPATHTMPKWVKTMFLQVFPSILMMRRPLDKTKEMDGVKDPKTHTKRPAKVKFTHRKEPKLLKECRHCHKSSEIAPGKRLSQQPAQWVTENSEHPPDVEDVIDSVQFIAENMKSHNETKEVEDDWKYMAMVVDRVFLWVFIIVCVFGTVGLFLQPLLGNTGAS
T1 sequence (P30926 whole entry): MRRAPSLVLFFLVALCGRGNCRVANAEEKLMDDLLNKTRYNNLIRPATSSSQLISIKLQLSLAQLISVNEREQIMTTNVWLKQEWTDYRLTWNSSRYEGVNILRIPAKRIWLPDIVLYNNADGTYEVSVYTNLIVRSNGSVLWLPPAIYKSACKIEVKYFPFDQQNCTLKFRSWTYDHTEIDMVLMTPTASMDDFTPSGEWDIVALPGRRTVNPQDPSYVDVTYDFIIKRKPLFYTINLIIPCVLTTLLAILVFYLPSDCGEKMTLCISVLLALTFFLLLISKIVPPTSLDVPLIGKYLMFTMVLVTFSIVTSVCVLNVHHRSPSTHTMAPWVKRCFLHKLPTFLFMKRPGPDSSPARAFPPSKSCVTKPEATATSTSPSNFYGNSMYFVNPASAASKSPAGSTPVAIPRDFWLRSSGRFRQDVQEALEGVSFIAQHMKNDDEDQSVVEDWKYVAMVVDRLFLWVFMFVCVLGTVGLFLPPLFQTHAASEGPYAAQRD
T1 sequence (P32297 whole entry): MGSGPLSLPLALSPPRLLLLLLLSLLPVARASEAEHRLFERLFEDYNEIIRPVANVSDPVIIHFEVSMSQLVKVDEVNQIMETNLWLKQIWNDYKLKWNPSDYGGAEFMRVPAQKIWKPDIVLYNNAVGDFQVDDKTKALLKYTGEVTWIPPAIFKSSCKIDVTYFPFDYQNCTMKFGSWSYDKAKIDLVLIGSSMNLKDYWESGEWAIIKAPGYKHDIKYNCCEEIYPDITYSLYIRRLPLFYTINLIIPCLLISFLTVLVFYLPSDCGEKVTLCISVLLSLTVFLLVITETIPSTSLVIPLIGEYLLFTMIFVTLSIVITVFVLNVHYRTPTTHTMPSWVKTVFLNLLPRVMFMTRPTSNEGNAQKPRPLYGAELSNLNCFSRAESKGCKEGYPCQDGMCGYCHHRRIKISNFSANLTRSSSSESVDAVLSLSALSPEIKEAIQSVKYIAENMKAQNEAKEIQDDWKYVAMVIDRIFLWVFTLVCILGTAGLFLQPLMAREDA
T2 sequence (P17787 whole entry): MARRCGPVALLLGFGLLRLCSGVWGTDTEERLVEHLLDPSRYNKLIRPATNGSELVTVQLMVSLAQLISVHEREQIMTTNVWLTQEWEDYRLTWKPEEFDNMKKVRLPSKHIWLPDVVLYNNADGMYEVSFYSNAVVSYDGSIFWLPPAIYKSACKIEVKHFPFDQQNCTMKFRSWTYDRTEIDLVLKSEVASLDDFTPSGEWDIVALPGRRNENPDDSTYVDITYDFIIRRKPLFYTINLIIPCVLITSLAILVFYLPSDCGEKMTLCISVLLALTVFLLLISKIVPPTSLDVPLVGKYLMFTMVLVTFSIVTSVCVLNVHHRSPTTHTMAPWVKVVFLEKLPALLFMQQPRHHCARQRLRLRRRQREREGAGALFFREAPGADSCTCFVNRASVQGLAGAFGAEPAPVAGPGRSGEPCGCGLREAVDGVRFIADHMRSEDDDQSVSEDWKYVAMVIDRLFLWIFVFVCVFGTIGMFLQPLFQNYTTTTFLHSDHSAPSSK
T2 sequence (P43681 whole entry): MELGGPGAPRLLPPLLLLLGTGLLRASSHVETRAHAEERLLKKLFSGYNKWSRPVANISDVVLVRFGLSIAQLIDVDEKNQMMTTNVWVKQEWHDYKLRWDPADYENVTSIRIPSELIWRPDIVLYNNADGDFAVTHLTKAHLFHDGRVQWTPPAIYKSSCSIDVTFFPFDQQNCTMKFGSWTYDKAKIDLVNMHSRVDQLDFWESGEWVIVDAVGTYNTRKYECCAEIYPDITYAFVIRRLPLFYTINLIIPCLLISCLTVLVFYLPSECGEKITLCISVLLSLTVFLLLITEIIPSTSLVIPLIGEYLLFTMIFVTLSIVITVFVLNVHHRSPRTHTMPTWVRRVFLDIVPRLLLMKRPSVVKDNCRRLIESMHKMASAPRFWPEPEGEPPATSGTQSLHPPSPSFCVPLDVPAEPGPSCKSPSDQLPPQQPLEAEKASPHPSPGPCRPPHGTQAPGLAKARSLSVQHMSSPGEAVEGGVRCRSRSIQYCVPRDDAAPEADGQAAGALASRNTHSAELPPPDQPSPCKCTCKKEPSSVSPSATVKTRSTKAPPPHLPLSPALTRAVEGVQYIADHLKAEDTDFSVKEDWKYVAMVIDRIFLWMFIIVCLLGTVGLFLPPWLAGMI
Neuronal acetylcholine receptor subunit alpha-7, sequence (P36544 whole entry): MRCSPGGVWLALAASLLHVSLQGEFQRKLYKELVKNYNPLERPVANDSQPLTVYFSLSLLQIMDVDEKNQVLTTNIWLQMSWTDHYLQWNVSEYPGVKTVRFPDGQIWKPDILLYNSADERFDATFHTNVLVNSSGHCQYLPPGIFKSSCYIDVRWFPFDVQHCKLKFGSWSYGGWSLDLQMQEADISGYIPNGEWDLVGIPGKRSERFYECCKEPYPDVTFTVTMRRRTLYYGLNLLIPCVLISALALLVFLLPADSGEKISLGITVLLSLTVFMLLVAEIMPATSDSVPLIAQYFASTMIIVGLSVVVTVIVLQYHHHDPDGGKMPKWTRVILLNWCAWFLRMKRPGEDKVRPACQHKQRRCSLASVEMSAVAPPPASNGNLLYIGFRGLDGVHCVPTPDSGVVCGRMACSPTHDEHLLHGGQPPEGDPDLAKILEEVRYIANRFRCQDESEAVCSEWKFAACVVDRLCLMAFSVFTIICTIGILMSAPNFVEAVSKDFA

| Structure (SMILES) | EC50 [1] | EC50 [2] | %max [3] | EC50 [4] | EC50 [5] | EC50 [6] | %max [7] | %max [8] | %max [9] | %max [10] | EC50 [11] | EC50 [12] | Ki [13] | Ki [14] | Ki [15] | Ki [16] | %max [17] | %max [18] | Ratio Ki (Homo sapiens [19]) | Ratio (Homo sapiens [20]) |
| --- | --- | --- | --- | --- | --- | --- | --- | --- | --- | --- | --- | --- | --- | --- | --- | --- | --- | --- | --- | --- |
| C1=C(c2cncc(Oc3ccccc3)c2)CC2CNCC1C2 (centres undefined) | 23 nM | 590 nM | 57% | > 10000 nM | 62 nM | 350 nM | 9% | 31% | 52% | 30% | 718 nM | 654 nM | 1.9 nM | 0.7 nM | 4.8 nM | 22 nM | 101% | 0% | – | – |
| Clc1ccc(C2=CC3CNCC(C2)C3)cn1 (centres undefined) | 16 nM | – | – | – | 54 nM | – | – | – | 98% | 152% | – | 35 nM | 6.2 nM | 0.4 nM | – | 39 nM | 141% | – | – | – |
| COc1cncc(C2=CC3CNCC(C2)C3)c1 (centres undefined) | 105 nM | – | – | – | 49 nM | – | – | – | 72% | 100% | – | 53 nM | 14.3 nM | 0.3 nM | – | 4.6 nM | 145% | – | – | – |
| C1=C(c2cccnc2)C[C@H]2CNC[C@@H]1C2 | 37 nM | 100 nM | 73% | 14 nM | 2.3 nM | 30 nM | 40% | 20% | 114% | 129% | 0.95 nM | 12 nM | 4 nM | 0.2 nM | 0.95 nM | 1.2 nM | 142% | 110% | 20 | 15 |
| Cc1ccc(C2=CC3CNCC(C2)C3)cn1 (centres undefined) | 93 nM | – | – | – | 75 nM | – | – | – | 107% | 112% | – | 79 nM | 25 nM | 0.3 nM | – | 80 nM | 149% | – | – | – |
| COc1ccc(C2=CC3CC(C2)CN(C)C3)cn1 (centres undefined) | 1890 nM | – | – | – | 3460 nM | – | – | – | 91% | 20% | – | > 10000 nM | > 10000 nM | 797 nM | – | > 10000 nM | 61% | – | – | – |
| Fc1cncc(C2=C[C@@H]3CNC[C@H](C2)C3)c1 | 111 nM | – | – | – | 34 nM | – | – | – | 112% | 120% | – | 36 nM | 5.4 nM | 0.2 nM | – | 1.6 nM | 153% | – | – | – |
| CN1C[C@H]2C=C(c3cccnc3)C[C@H](C2)C1 | 7530 nM | 3500 nM | 27% | > 10000 nM | > 10000 nM | 3800 nM | 19% | 100% | 19% | 11% | > 10000 nM | 7660 nM | 534 nM | 2.1 nM | 300 nM | 74 nM | 31% | 7% | – | – |
| CN1C[C@@H]2C=C(c3cccnc3)C[C@@H](C2)C1 | > 10000 nM | 3100 nM | 13% | > 10000 nM | 6660 nM | 6000 nM | 18% | 87% | 53% | 17% | 855 nM | > 10000 nM | 1800 nM | 9.4 nM | 320 nM | 70 nM | 25% | 9% | – | – |
| CC(C)Oc1cncc(C2=CC3CNCC(C2)C3)c1 (centres undefined) | 69 nM | 1400 nM | 86% | > 10000 nM | 164 nM | 2800 nM | 11% | 92% | 75% | 54% | 1090 nM | 562 nM | 4.8 nM | 0.26 nM | 2.6 nM | 105 nM | 160% | 3% | – | – |
| C1=C(c2cncc(-c3ccccc3)c2)CC2CNCC1C2 (centres undefined) | 181 nM | – | – | – | 85 nM | – | – | – | 33% | 5.3% | – | > 10000 nM | 17 nM | 0.8 nM | – | 3220 nM | 61% | – | – | – |
| CC(C)Oc1cncc(C2=CC3CC(C2)CN(C)C3)c1 (centres undefined) | > 10000 nM | 3500 nM | 63% | > 10000 nM | > 10000 nM | 21300 nM | 10% | 60% | 1% | 3.3% | 879 nM | > 10000 nM | 1730 nM | 2.2 nM | 690 nM | > 10000 nM | 15% | 0.2% | – | – |
